# Data published in ChEMBL document CHEMBL4699571, “Synthesis of Natural and Unnatural Quinolones Inhibiting the Growth and Motility of Bacteria” (2020).
# The source made the active and inactive calls. The calls are words filed in the database; no cut-off is given here.
# Tests used:
# Bacillus spizizenii [1] = assay: Inhibition of swarming motility of Bacillus subtilis subsp. spizizenii ATCC 6633 at 10 uM after 24 hrs; assay type: functional, organism-based
# [2] = system: Staphylococcus epidermidis; assay: Antimicrobial activity against Staphylococcus epidermidis ATCC 14990 assessed as zone of inhibition at 2 mg/ml after 24 hrs by agar well diffusion method; assay type: functional; details: for zone of inhibition at 2000 µg/mL: read-out: DIZ
# Procedure, shortened: (§1)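 Preliminary agar well-diffusion screen run against a panel of eight Gram-positive and Gram-negative test microbes.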
# Pseudomonas aeruginosa [3] = assay: Antimicrobial activity against Pseudomonas aeruginosa ATCC 15692 assessed as zone of inhibition at 2 mg/ml after 24 hrs by agar well diffusion method; assay type: functional; details: for zone of inhibition at 2000 µg/mL: read-out: DIZ; procedure, shortened: as §1
# Pseudomonas aeruginosa [4] = assay: Antimicrobial activity against Pseudomonas aeruginosa ATCC 15692 assessed as reduction in microbial growth at 1.1 to 33.4 ug/ml after 24 hrs by broth microdilution method; assay type: functional, organism-based; details: dose microg/ml 1.1-33.4, time 24.0 hrs
# Procedure, shortened: (§2)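 P. aeruginosa growth-inhibition assay in broth. Each compound was tested at final concentrations of 1.1, 2.1, 4.2, 8.4, 16.7 and 33.4 μg/mL. The read-out is the extent of growth inhibition at each concentration.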
# Pseudomonas aeruginosa [5] = assay: Antimicrobial activity against Pseudomonas aeruginosa ATCC 15692 assessed as reduction in microbial growth after 24 hrs by broth microdilution method; assay type: functional; procedure, shortened: as §2
# Pseudomonas aeruginosa [6] = assay: Antimicrobial activity against Pseudomonas aeruginosa ATCC 15692 assessed as reduction in microbial growth at 0.25 times of MIC concentration after 2 to 24 hrs by time kill assay; assay type: functional, organism-based; details: time 2.0 hrs
# Procedure, shortened: (§3)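 Time-kill study against P. aeruginosa with compound at 1/4 MIC, MIC and 4 × MIC. Viable counts were followed as log CFU over a 24 h period, with sampling from 2 h onward. Ciprofloxacin served as the positive control.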
# Pseudomonas aeruginosa [7] = assay: Antimicrobial activity against Pseudomonas aeruginosa ATCC 15692 assessed as reduction in microbial growth at 2.1 to 33.4 ug/ml after 24 hrs by broth microdilution method relative to control; assay type: functional; details: dose microg/ml 2.1-33.4; procedure, shortened: as §2
# Bacillus spizizenii [8] = assay: Antimicrobial activity against Bacillus subtilis subsp. spizizenii ATCC 6633 assessed as zone of inhibition at 2 mg/ml after 24 hrs by agar well diffusion method; assay type: functional; details: for zone of inhibition at 2000 µg/mL: read-out: DIZ; procedure, shortened: as §1
# Staphylococcus aureus = assay: Antimicrobial activity against Staphylococcus aureus ATCC 12600 assessed as zone of inhibition at 2 mg/ml after 24 hrs by agar well diffusion method; assay type: functional; details: for zone of inhibition at 2000 µg/mL: read-out: DIZ; procedure, shortened: as §1
# Pseudomonas aeruginosa [9] = assay: Antimicrobial activity against Pseudomonas aeruginosa ATCC 15692 assessed as reduction in microbial growth at 4 times of MIC concentration after 24 hrs by time kill assay; assay type: functional, organism-based; procedure, shortened: as §3
# Pseudomonas aeruginosa [10] = assay: Antimicrobial activity against Pseudomonas aeruginosa ATCC 15692 assessed as reduction in microbial growth at MIC concentration after 10 hrs by time kill assay; assay type: functional, organism-based; procedure, shortened: as §3
structure (smiles),measurement,setting,value
CSCc1c(C)c2ccccc2[nH]c1=O,swarming motility inhibition (active/not active),Bacillus spizizenii [1],Active
CCCC/C=C/Cc1cc(=O)c2ccccc2[nH]1,zone of inhibition at 2000 µg/mL,[2],24 mm
same,zone of inhibition at 2000 µg/mL,Pseudomonas aeruginosa [3],35 mm
same,Activity,Pseudomonas aeruginosa [4],Active
same,MIC,Pseudomonas aeruginosa [5],33 mg/L
same,Activity,Pseudomonas aeruginosa [6],Active
same,inhibition (INH),Pseudomonas aeruginosa [7],37%
same,zone of inhibition at 2000 µg/mL,Bacillus spizizenii [8],9 mm
same,zone of inhibition at 2000 µg/mL,Staphylococcus aureus,9 mm
same,Activity,Pseudomonas aeruginosa [9],Active
same,Activity,Pseudomonas aeruginosa [10],Active
same,swarming motility inhibition (active/not active),Bacillus spizizenii [1],Active
CCO/C=C/c1cc(=O)c2ccccc2[nH]1,swarming motility inhibition (active/not active),Bacillus spizizenii [1],inactive
CCCC/C=C/Cc1cc(=O)c2ccccc2n1C,swarming motility inhibition (active/not active),Bacillus spizizenii [1],Active
O=c1cc(Cc2ccccc2)[nH]c2ccccc12,Activity,Pseudomonas aeruginosa [4],inactive
same,swarming motility inhibition (active/not active),Bacillus spizizenii [1],Active
CCSC(SCC)c1c(C)c2ccccc2[nH]c1=O,Activity,Pseudomonas aeruginosa [4],inactive
same,swarming motility inhibition (active/not active),Bacillus spizizenii [1],inactive
CSc1ccc(Cc2cc(=O)c3ccccc3[nH]2)cc1,diameter of the inhibition zone (DIZ),[2],inactive
same,zone of inhibition at 2000 µg/mL,Pseudomonas aeruginosa [3],29 mm
same,Activity,Pseudomonas aeruginosa [4],inactive
same,diameter of the inhibition zone (DIZ),Bacillus spizizenii [8],inactive
same,diameter of the inhibition zone (DIZ),Staphylococcus aureus,inactive
same,swarming motility inhibition (active/not active),Bacillus spizizenii [1],Active
COCc1c(C)c2ccccc2[nH]c1=O,swarming motility inhibition (active/not active),Bacillus spizizenii [1],Active
Cn1c(Cc2ccccc2)cc(=O)c2ccccc21,Activity,Pseudomonas aeruginosa [4],inactive
same,swarming motility inhibition (active/not active),Bacillus spizizenii [1],inactive
O=C(O)c1cn(C2CC2)c2cc(N3CCNCC3)c(F)cc2c1=O [CIPROFLOXACIN],zone of inhibition at 2000 µg/mL,Pseudomonas aeruginosa [3],35 mm
CCSCc1c(C)c2ccccc2[nH]c1=O,swarming motility inhibition (active/not active),Bacillus spizizenii [1],Active
COC(OC)c1c(C)c2ccccc2[nH]c1=O,swarming motility inhibition (active/not active),Bacillus spizizenii [1],inactive
CS/C=C/c1cc(=O)c2ccccc2[nH]1,diameter of the inhibition zone (DIZ),[2],inactive
same,diameter of the inhibition zone (DIZ),Pseudomonas aeruginosa [3],inactive
same,Activity,Pseudomonas aeruginosa [4],inactive
same,zone of inhibition at 2000 µg/mL,Bacillus spizizenii [8],23 mm
same,diameter of the inhibition zone (DIZ),Staphylococcus aureus,inactive
same,swarming motility inhibition (active/not active),Bacillus spizizenii [1],inactive
CO/C=C/c1cc(=O)c2ccccc2[nH]1,swarming motility inhibition (active/not active),Bacillus spizizenii [1],inactive
CSc1ccc(Cc2cc(=O)c3ccccc3n2C)cc1,diameter of the inhibition zone (DIZ),[2],inactive
same,zone of inhibition at 2000 µg/mL,Pseudomonas aeruginosa [3],36 mm
same,Activity,Pseudomonas aeruginosa [4],inactive
same,diameter of the inhibition zone (DIZ),Bacillus spizizenii [8],inactive
same,diameter of the inhibition zone (DIZ),Staphylococcus aureus,inactive
same,swarming motility inhibition (active/not active),Bacillus spizizenii [1],Active
CC1(C)S[C@@H]2[C@H](NC(=O)[C@H](N)c3ccccc3)C(=O)N2[C@H]1C(=O)O [AMPICILLIN],zone of inhibition at 2000 µg/mL,[2],29 mm
same,zone of inhibition at 2000 µg/mL,Staphylococcus aureus,39 mm
CS/C=C\c1cc(=O)c2ccccc2[nH]1,swarming motility inhibition (active/not active),Bacillus spizizenii [1],inactive
CCS/C=C/c1cc(=O)c2ccccc2[nH]1,diameter of the inhibition zone (DIZ),[2],inactive
same,diameter of the inhibition zone (DIZ),Pseudomonas aeruginosa [3],inactive
same,Activity,Pseudomonas aeruginosa [4],inactive
same,diameter of the inhibition zone (DIZ),Bacillus spizizenii [8],inactive
same,zone of inhibition at 2000 µg/mL,Staphylococcus aureus,13 mm
same,swarming motility inhibition (active/not active),Bacillus spizizenii [1],inactive
CCOC(OCC)c1c(C)c2ccccc2[nH]c1=O,swarming motility inhibition (active/not active),Bacillus spizizenii [1],inactive
CSC(SC)c1c(C)c2ccccc2[nH]c1=O,Activity,Pseudomonas aeruginosa [4],inactive
same,swarming motility inhibition (active/not active),Bacillus spizizenii [1],inactive
Cc1c(CN(C)C)c(=O)[nH]c2ccccc12,swarming motility inhibition (active/not active),Bacillus spizizenii [1],Active
CN[C@H](CC(C)C)C(=O)N[C@H]1C(=O)N[C@@H](CC(N)=O)C(=O)N[C@H]2C(=O)N[C@H]3C(=O)N[C@H](C(=O)N[C@H](C(=O)O)c4cc(O)cc(O)c4-c4cc3ccc4O)[C@H](O)c3ccc(c(Cl)c3)Oc3cc2cc(c3O[C@@H]2O[C@H](CO)[C@@H](O)[C@H](O)[C@H]2O[C@H]2C[C@](C)(N)[C@H](O)[C@H](C)O2)Oc2ccc(cc2Cl)[C@H]1O [VANCOMYCIN],zone of inhibition at 2000 µg/mL,Bacillus spizizenii [8],19 mm
